Results collected from several papers.
Protocols differ between the studies behind these lines.
Target: Vascular endothelial growth factor receptor 2 (KDR, Homo sapiens, UniProt P35968)

| SMILES | read-out | method | concentration | remaining binding |
| --- | --- | --- | --- | --- |
| CN(CCCC(F)(F)F)c1nccc(-c2cnn3ncccc23)n1 | binding |  | 1 µM | 100% |
| Nc1cnc(N2CCc3cc(S(=O)(=O)Nc4c(F)cc(Cl)cc4F)cc(N4CCCC4=O)c32)nc1 | cell-free assay | competition with immobilised ligand | 1 µM | 81% |
| COC(=O)Nc1nc2ccc(C(=O)c3ccccc3)cc2[nH]1 | cell-free assay | competition with immobilised ligand | 10 µM | 30% |
| O=C(Nc1c[nH]nc1C(=O)NC1CCNCC1)c1cc(F)cc(F)c1 | binding | competition with immobilised ligand | 1 µM | 93% |
| C[C@@H]1CCN(c2nccc(-c3cnn4ncccc34)n2)C1 | binding |  | 1 µM | 87% |
| Cc1cc(-n2nc(Cc3cc(F)cc(C(F)(F)F)c3)nc2C)ccc1C(N)=O | cell-free assay | competition with immobilised ligand | 1 µM | 100% |
| C[C@@H]1CN(c2ccc3ncc(-c4ccc5[nH]nc(C6CC6)c5c4)n3n2)C[C@H](C)O1 | binding | competition with immobilised ligand | 50 nM | 86% |
| CC(=O)C1=C(C)N(c2cccc(C(F)(F)F)c2)C(=O)N[C@@H]1c1ccc(C#N)nc1 | cell-free assay | competition with immobilised ligand | 1 µM | 84% |
| CN(C)c1ncc(F)c(-c2cnn3ncccc23)n1 | binding |  | 1 µM | 75% |
| C=CC(=O)N1CCC(C(=O)NCC(=O)N2CCN(c3nc(-c4cnc(N)nc4C(F)F)nc(N4CCOCC4)n3)CC2)CC1 | binding | competition with immobilised ligand | 1 µM | 81% |
| CN(c1nccc(-c2cnn3ncccc23)n1)C1CC1 | binding |  | 1 µM | 100% |
| O=C(c1ccc(Nc2ncc(Cl)c(-c3cc4ccccc4s3)n2)cc1)N1CCC(N2CCCC2)CC1 | binding | competition with immobilised ligand | 1 µM | 12% |
| O=C(O)[C@H]1[C@H](Cn2nnc3ccccc3c2=O)CC[C@@H]1C(=O)c1ccc(OCCC2CCOCC2)cc1 | cell-free assay | competition with immobilised ligand | 1 µM | 88% |
| Nc1ncc2c(n1)-c1c([nH]c3ccc(C#CC4CC4)cc13)CCCC2 | binding | competition with immobilised ligand | 1 µM | 90% |
| COc1ccc2c(O[C@@H]3C[C@H]4C(=O)N[C@]5(C(=O)O)CC5/C=C\CCCCC[C@H](NC(=O)OC5CCCC5)C(=O)N4C3)cc(-c3csc(NC(=O)C(C)C)n3)nc2c1C (stereo partly shown) | cell-free assay | competition with immobilised ligand | 1 µM | 83% |
| N[C@H]1CCN(c2nccc(-c3cnn4ncccc34)n2)C1 | binding |  | 1 µM | 100% |
| C[C@@H](c1ccc(-n2cnc3c(N)ncnc32)cc1)N1CCc2nn(C)c(Cc3ccccc3)c2C1=O | binding | competition with immobilised ligand | 0.1 µM | 69% |
| O=C(NCCCN1CCOCC1)c1ccc(Nc2ncc(Cl)c(-c3ccc(Cl)s3)n2)cc1 | binding | competition with immobilised ligand | 1 µM | 13% |
| N#CC1(c2ccccn2)CCN(Cc2cc(C(=O)N3CCCC3)c(=O)n3ccccc23)CC1 | cell-free assay | competition with immobilised ligand | 1 µM | 92% |
| O=C(NCCCN1CCOCC1)c1ccc(Nc2nccc(-c3cc4ccccc4s3)n2)cc1 | binding | competition with immobilised ligand | 1 µM | 72% |
| Cc1cnn2ncc(-c3ccnc(N(C)C)n3)c2c1 | binding |  | 1 µM | 96% |
| O=C(Nc1cnc(Oc2ccc(F)cc2)nc1)N1CCc2ncccc2[C@@H]1c1ccc(F)cc1 | cell-free assay | competition with immobilised ligand | 1 µM | 88% |
| CCN1CCN(Cc2ccc(C(=O)Nc3ccc(C)c(Oc4ccc5c(c4)CC(=O)N5)c3)cc2C(F)(F)F)CC1 | binding | competition with immobilised ligand | 1 µM | 100% |
| O=C(NCc1ncc(C(F)(F)F)cc1Cl)c1ccc2c(c1)C1(CCS(=O)(=O)CC1)[C@H](C1CC1)N2S(=O)(=O)c1ccc(F)cc1 | cell-free assay | competition with immobilised ligand | 1 µM | 83% |
| COc1cnc(Nc2cccc(S(N)(=O)=O)c2)nc1N1CCN(c2ccccc2)CC1 | binding | competition with immobilised ligand | 1 µM | 83% |
